Laboratory results: ChEMBL document CHEMBL1127519, “1,3-Diarylindan-2-carboxylic acids, potent and selective non-peptide endothelin receptor antagonists” (J Med Chem, 1994)

How the values were obtained:
[1] = biological target: T1, Endothelin receptor type B (Homo sapiens, UniProt P24530); assay: Inhibition of [125I]ET1 binding to cloned human ET-B receptor
T1 sequence (P24530 whole entry): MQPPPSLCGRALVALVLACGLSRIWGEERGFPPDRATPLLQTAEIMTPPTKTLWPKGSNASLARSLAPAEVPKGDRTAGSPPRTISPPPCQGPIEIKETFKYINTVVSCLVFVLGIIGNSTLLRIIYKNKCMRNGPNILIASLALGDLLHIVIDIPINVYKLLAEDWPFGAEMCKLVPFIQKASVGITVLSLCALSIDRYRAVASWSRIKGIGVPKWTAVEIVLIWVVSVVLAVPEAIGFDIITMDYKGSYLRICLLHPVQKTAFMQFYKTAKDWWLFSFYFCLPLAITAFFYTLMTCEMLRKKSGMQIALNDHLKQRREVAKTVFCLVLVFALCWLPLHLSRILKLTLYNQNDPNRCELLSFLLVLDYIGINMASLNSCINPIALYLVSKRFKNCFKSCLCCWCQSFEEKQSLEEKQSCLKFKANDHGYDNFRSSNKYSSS
In short: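 Membranes from CHO cells stably expressing cloned human ET-B receptor (0.05 μg per tube) incubated with [125I]ET-1 (0.3 nM), without or with rising concentrations of unlabeled ligand, 30 °C for 1 h. Filtration separated bound from free, gamma counting. Nonspecific binding 2-5%. Apparent Ki derived from competition curves, n ≥ 3.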

[2] = biological target: T2, Endothelin-1 receptor (Homo sapiens, UniProt P25101); assay: Inhibition of [125I]ET1 binding to cloned human ET-A receptor
T2 sequence (P25101 whole entry): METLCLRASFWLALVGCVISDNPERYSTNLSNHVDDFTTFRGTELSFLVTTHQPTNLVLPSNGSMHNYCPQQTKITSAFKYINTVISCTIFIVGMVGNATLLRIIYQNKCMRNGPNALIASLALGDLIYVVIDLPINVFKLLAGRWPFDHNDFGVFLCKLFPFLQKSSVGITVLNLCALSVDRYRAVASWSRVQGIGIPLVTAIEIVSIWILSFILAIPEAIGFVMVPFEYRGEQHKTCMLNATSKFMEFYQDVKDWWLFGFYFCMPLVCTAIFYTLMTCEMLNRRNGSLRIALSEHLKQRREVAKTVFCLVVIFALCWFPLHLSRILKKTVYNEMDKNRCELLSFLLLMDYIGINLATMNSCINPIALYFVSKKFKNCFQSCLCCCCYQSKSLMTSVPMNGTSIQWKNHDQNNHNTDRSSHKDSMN
In short: (§1)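 Membranes from CHO cells stably expressing cloned human ET-A receptor (0.5 μg per tube) incubated with [125I]ET-1 (0.3 nM) alone or with increasing unlabeled ligand, 1 h at 30 °C. Bound and free separated by filtration and counted by γ-counter. Nonspecific binding 8-25%. Apparent Ki from competition curves, n ≥ 3.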

[3] = biological target: T2, Endothelin-1 receptor; assay: Inhibition of [125I]ET1 binding to cloned human Endothelin A receptor; in short: as §1

| SMILES | Ki [1] | Ki [2] | Ki [3] |
| --- | --- | --- | --- |
| COc1ccc([C@@H]2c3ccccc3[C@H](c3ccc(OC)cc3)[C@H]2C(=O)O)cc1 | 2440 nM | 422 nM | – |
| COc1ccc([C@H]2c3ccccc3[C@@H](c3ccccc3)[C@@H]2C(=O)O)cc1 | > 30000 nM | – | 5670 nM |
| CCCOc1ccc2c(c1)[C@@H](c1ccc(OC)cc1)[C@H](C(=O)O)[C@H]2c1ccc2c(c1)OCO2 | 1040 nM | 11.3 nM | – |
| CCCOc1ccc2c(c1)[C@@H](c1ccc(OC)cc1OCC(=O)O)[C@H](C(=O)O)[C@H]2c1ccc2c(c1)OCO2 [SB-209670] | 14.7 nM | 0.43 nM | – |

The remaining lines, values ahead:

| Ki [1] | Ki [2] | Ki [3] | SMILES |
| --- | --- | --- | --- |
| 757 nM | 43 nM | – | COc1ccc([C@H]2c3ccccc3[C@@H](c3ccc4c(c3)OCO4)[C@@H]2C(=O)O)cc1 |
| > 30000 nM | 11200 nM | – | O=C(O)[C@H]1[C@H](c2ccccc2)c2ccccc2[C@@H]1c1ccccc1 |
| 483 nM | 15 nM | – | COc1ccc([C@@H]2c3cc(O)ccc3[C@H](c3ccc4c(c3)OCO4)[C@H]2C(=O)O)cc1 |
